Compound activity deposited in PubChem BioAssay by several laboratories.
Sampled rows, rich in hits. Any-hit rate of the full collection: about 1.9%.
NOD2-RIPK2 inh: inhibitors of human NOD2-RIPK2 interaction. CHO BLA complementation NOD2-RIPK2, CCF4 ratio. inhibition, % at 4.98 µM. 360,000 tested, 0.38% active; in the data active = inhibition above about 21%
MC4R antagonist: human MC4R antagonism in cAMP assay; P32245; MC4R-expressing cells, MTII-stimulated cAMP, LANCE TR-FRET; inhibition, % at 6.5 µM; 360,000 tested, 0.48% active; AID 540295;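 active = inhibition above its plate's cutoff, the mean of tested wells on that plate plus 3 SD, cut at about 29% in these data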
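system = U2OS cells with stable human MC4R expression | also added = Melanotan II challenge after compound preincubation | dosing = one concentration, 6.5 µM nominal | incubation = compound 30 min, challenge 1 h, detection 1 h | measured by = TR-FRET with Eu-cAMP and labeled anti-cAMP, 671 nm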
TLR4 MyD88 comp: inhibitors of human TLR4-MyD88 binding; 200,000 tested, 0.18% active; HeLa CL3-4 TLR4/MyD88 BLA complementation, FRET ratio; AID 861; inhibition, % at 8.4 µM; O00206+Q99836; in the data active = inhibition above about 25%
NTR1 agonist: activates human neurotensin receptor 1. P30989. NTR1-U2OS beta-arrestin-GFP spot imaging, agonist mode. activation, % at 20 µM. 330,000 tested, 0.17% active. AID 493036;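 active = activation at or above 40% of the spot to cytoplasm intensity ratio, with at least 20 cells analyzed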
TLR9-MyD88 inh: blocks human TLR9 binding to MyD88. Q9NR96+Q99836. CHO BLA complementation TLR9-MyD88, CCF4 FRET ratio. inhibition, % at 4.98 µM. 340,000 tested, 0.21% active. AID 504734;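 active = inhibition above the mean over all tested compounds plus 3 SD, cut at about 21% in these data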
MC4R ag barr: activates human MC4R beta-arrestin recruitment; P32245; U2OS MC4R beta-arrestin complementation, luminescence; percent of melanotan II response, DMSO zero; activation, % at 8.9 µM; 360,000 tested, 0.98% active;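 active = activation above a per-plate cutoff, the mean activation of sample wells on that plate plus 3 SD, cut at about 8% in these data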
cAMP nonselect: counter-screen for MC4R antagonists: nonselective cAMP signaling inhibitors; shares compounds with MC4R antagonist; parental U2OS, forskolin cAMP, LANCE TR-FRET; inhibition, % at 6.5 µM; 1,600 tested, 26% active; AID 602193;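 active = mean inhibition over triplicates above the low-control well mean plus 3 SD, set per campaign, cut at about 13% in these data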;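 also: signal is single emission at 671 nm which falls as cellular cAMP rises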
MC4R cAMP antag: human MC4R cAMP antagonism confirmation; MC4R-expressing cells, MTII-stimulated cAMP, TR-FRET; shares compounds with MC4R antagonist; inhibition, % at 6.5 µM; AID 602195; 1,600 tested, 27% active; in the data active = inhibition above about 29%
Of the large screens only hits and unclear results are named; the others gave an inactive call (follow-up assays come after a bar, where shown).

COC(=O)c1c(C(=O)c2ccc(Br)cc2)n(C)c2ccccc12	none (no result: TLR4 MyD88 comp)
COc1ccc(N2CCN(c3n[nH]c(N)n3)CC2)cc1	MC4R antagonist 35.2 | cAMP nonselect inactive | MC4R cAMP antag inactive
COc1ccc(NC(=O)N(C)C[C@@H]2OCc3cn(nn3)CCCC(=O)N([C@H](C)CO)C[C@H]2C)cc1	none (no result: TLR4 MyD88 comp, NTR1 agonist)
COc1ccc(-c2noc(CN(C)CCC3CCCCO3)n2)cc1 (stereo not drawn)	MC4R antagonist 32 | cAMP nonselect inactive | MC4R cAMP antag inactive
O=C(COC(=O)CNC(=O)c1cccc(OC(F)F)c1)NCc1ccc2c(c1)OCO2	MC4R antagonist 32.7 (no result: TLR4 MyD88 comp) | cAMP nonselect 19.6 | MC4R cAMP antag 39.6
COC(=O)c1sc(N)c(C(=O)OC)c1COC(=O)CCNS(=O)(=O)c1ccc(C)cc1	none
CCC1(c2ccccc2)NC(=O)N(CC#N)C1=O (stereo not drawn)	MC4R antagonist 28.8 | cAMP nonselect inactive | MC4R cAMP antag inactive
COc1ccc(C(=O)OCC(=O)NC(C)CCc2ccccc2)cc1OC (stereo not drawn)	MC4R antagonist 31.0 (no result: TLR4 MyD88 comp) | cAMP nonselect inactive | MC4R cAMP antag inactive
O=C(O)c1cc(Cl)c(Cl)cc1C(=O)N(Cc1ccccc1)Cc1ccccc1	none (no result: TLR4 MyD88 comp)
CCC(=O)N(CC(=O)Nc1sc(C)c(C)c1C(N)=O)C1CCCC1	MC4R antagonist 29.4 | cAMP nonselect inactive | MC4R cAMP antag inactive
CCCc1nn(C)c(C(=O)Nc2cccc(Cl)c2)c1Cl	none
Cc1cccc2c1NC(=O)/C2=C\C(=O)c1cccs1	MC4R antagonist 30.3 | cAMP nonselect inactive | MC4R cAMP antag inactive
Cc1cc(C)c(NC(=S)NC(=O)c2ccc(-c3ccccc3)cc2)c(C)c1	MC4R antagonist 32.0 (no result: NTR1 agonist) | cAMP nonselect inactive | MC4R cAMP antag inactive
C[C@@H]1CN([C@@H](C)CO)C(=O)CCCn2nncc2CO[C@@H]1CN(C)S(=O)(=O)c1ccc2ccccc2c1	none (no result: TLR4 MyD88 comp, NTR1 agonist)
CCC(=O)Nc1cccc(-c2nc3ccc(C)cc3o2)c1	none (no result: TLR4 MyD88 comp)
COc1ccc(CCNC2=C(Cl)C(=O)N(CCc3ccc(OC)c(OC)c3)C2=O)cc1OC	MC4R antagonist 31.2 | cAMP nonselect inactive | MC4R cAMP antag inactive
Cc1ccc2[nH]cc(CCNS(=O)(=O)c3ccc(F)cc3)c2c1	none (no result: TLR4 MyD88 comp)
CCOC(=O)c1[nH]c(C(=O)O)c(OC(=O)CC)c1C	none (no result: TLR4 MyD88 comp)
CCCCCc1cc(=O)oc2c(C(CCN3CCCC3)c3cc(OC)c(OC)c(OC)c3)c(OC)cc(OC)c12 (stereo not drawn)	none (no result: TLR4 MyD88 comp)
O=C(CNC(=O)OCc1ccccc1)Oc1ccc2ccc(=O)oc2c1	none (no result: TLR4 MyD88 comp)
CCOC(=O)COc1ccc(S(=O)(=O)N2CCN(c3ccc(F)cc3)CC2)cc1	none
COc1ccc(/C=C(/NC(=O)c2ccc(OC)cc2)C(=O)NCCc2c[nH]c3ccccc23)cc1	none
COc1ccc(/C=N/Nc2cc(C)nc(NS(=O)(=O)c3ccc(C)cc3)n2)cc1	MC4R antagonist 31.9 | cAMP nonselect inactive | MC4R cAMP antag inactive
O=C(NC1=NCCS1)c1ccc(Cl)c(S(=O)(=O)N2CCCC2)c1	MC4R antagonist 32.0 | cAMP nonselect inactive | MC4R cAMP antag inactive
O=C1OCCN1N1CCOC1=O	none (no result: TLR4 MyD88 comp, NTR1 agonist)
Nc1[nH]nc2ncc3cc4ccccc4nc3c12	MC4R antagonist 28.5 | cAMP nonselect inactive | MC4R cAMP antag inactive
COc1ccc(Cl)cc1NC(=O)CC(=O)Nc1cc(Cl)ccc1OC	none (no result: TLR4 MyD88 comp)
O=C(NCc1ccccc1Cl)c1ccc2sc([C@@H]3O[C@H](CO)[C@H](O)[C@H](O)[C@H]3O)nc2c1	none (no result: TLR4 MyD88 comp, NTR1 agonist, TLR9-MyD88 inh)
CC(=O)Nc1ccc(S(=O)(=O)N[C@@H](C)C(=O)OCC(=O)c2ccc(Br)s2)cc1	MC4R antagonist 34 (no result: TLR4 MyD88 comp, NTR1 agonist) | cAMP nonselect 33 | MC4R cAMP antag 55
CN(C(=O)COC(=O)c1cnc(Cl)c(Cl)c1)C1CCS(=O)(=O)C1 (stereo not drawn)	none
NC(=O)COC(=O)[C@H](Cc1c[nH]c2ccccc12)NC(=O)c1ccc(F)cc1	MC4R antagonist 31.6 (no result: TLR4 MyD88 comp) | cAMP nonselect 13.8 | MC4R cAMP antag inactive
O=C(O)CCn1c(=O)n(CCC(=O)O)c(=O)n(CCC(=O)O)c1=O	MC4R antagonist 28.6 | cAMP nonselect inactive | MC4R cAMP antag inactive
COc1cc(OC)cc(C(=O)Nc2ccccc2-c2nnn(CC(=O)Nc3cc(C)on3)n2)c1	MC4R antagonist 29.9, MC4R ag barr 8.8 (no result: TLR4 MyD88 comp) | cAMP nonselect inactive | MC4R cAMP antag inactive
CCOC(=O)Cn1nnnc1CN(Cc1cccs1)Cc1cc2cc(C)ccc2[nH]c1=O	MC4R antagonist 31 | cAMP nonselect inactive | MC4R cAMP antag inactive
CC(C)Oc1cccc(C(=O)Nc2nnc([C@@H]3C[C@H](O)[C@@H](CO)O3)s2)c1	none (no result: TLR4 MyD88 comp, NTR1 agonist, TLR9-MyD88 inh)
CCOC(=O)C1=C(N)n2c(s/c(=C\c3ccncc3)c2=O)=C(C(=O)OCC)C1c1ccncc1 (stereo not drawn)	none (no result: TLR9-MyD88 inh)
Cc1cc(C(=O)NC(C)CCc2ccccc2)ccc1[N+](=O)[O-] (stereo not drawn)	none (no result: TLR4 MyD88 comp)
Cc1cc(C)c(NC(=O)CN2CCC(NC(=O)NC3CCCCC3)CC2)c(C)c1	none (no result: NOD2-RIPK2 inh, MC4R antagonist, TLR9-MyD88 inh, MC4R ag barr)
COc1ccc(OCCC(=O)Nc2ccccc2)cc1	none (no result: TLR4 MyD88 comp)
O=C(CNS(=O)(=O)c1ccc2ccccc2c1)OCc1nnc(-c2ccccc2)o1	MC4R antagonist 35.3 | cAMP nonselect 17.1 | MC4R cAMP antag 35.5
COc1cc(OC)cc(C(=O)N[C@H](C(=O)Nc2cccc(S(=O)(=O)N3CCCC3)c2)C(C)C)c1	none (no result: TLR4 MyD88 comp)
COc1ccc(/C=C2\C(=O)N(c3c(Cl)cc(Cl)cc3Cl)N=C2NC(=O)c2cccc([N+](=O)[O-])c2)cc1	MC4R antagonist 32 (no result: NTR1 agonist) | cAMP nonselect inactive | MC4R cAMP antag inactive
CC(=O)Nc1cccc(/C(C)=N\NC(=O)c2ccc(Cn3nc([N+](=O)[O-])c(Cl)c3C)o2)c1	none
Cc1c(N2C(=O)C(=O)/C(=C(/O)c3ccc(Cl)cc3)C2c2ccccc2)c(=O)n(-c2ccccc2)n1C (stereo not drawn)	none
CN(c1ccccc1)S(=O)(=O)c1ccc(NC(=O)c2ccccc2)cc1	none
COc1cc(C2CC(=O)Oc3c2c(=O)n(C)c2ccccc32)cc(OC)c1OC (stereo not drawn)	MC4R antagonist 37.6 | cAMP nonselect inactive | MC4R cAMP antag inactive
COc1ccc(C(=O)N/C(=C\c2ccc3c(c2)OCO3)C(=O)NCCc2nc3ccccc3[nH]2)cc1	MC4R antagonist 29.0 | cAMP nonselect inactive | MC4R cAMP antag inactive
N/C(=N\OC(=O)c1cc([N+](=O)[O-])ccc1Cl)c1cccnc1	MC4R antagonist 61.7 (no result: TLR4 MyD88 comp) | cAMP nonselect 18.1 | MC4R cAMP antag 47.2
CCOC(=O)C1=C(CSc2nc3c(cc2C#N)CCC3)OC(N)=C(C#N)C1c1ccccc1 (stereo not drawn)	none
CCn1cc(S(=O)(=O)Nc2cc(C(=O)OC)ccc2C)cn1	none (no result: TLR4 MyD88 comp)
